Columns and labels:
[1] = molecular target: T1, Tyrosinase (Mus musculus) (UniProt P11344); experiment: Inhibition of tyrosinase activity in alpha-MSH-stimulated mouse B16 cells at 100 uM using L-tyrosine as substrate; type: cell-based
T1 sequence (whole entry): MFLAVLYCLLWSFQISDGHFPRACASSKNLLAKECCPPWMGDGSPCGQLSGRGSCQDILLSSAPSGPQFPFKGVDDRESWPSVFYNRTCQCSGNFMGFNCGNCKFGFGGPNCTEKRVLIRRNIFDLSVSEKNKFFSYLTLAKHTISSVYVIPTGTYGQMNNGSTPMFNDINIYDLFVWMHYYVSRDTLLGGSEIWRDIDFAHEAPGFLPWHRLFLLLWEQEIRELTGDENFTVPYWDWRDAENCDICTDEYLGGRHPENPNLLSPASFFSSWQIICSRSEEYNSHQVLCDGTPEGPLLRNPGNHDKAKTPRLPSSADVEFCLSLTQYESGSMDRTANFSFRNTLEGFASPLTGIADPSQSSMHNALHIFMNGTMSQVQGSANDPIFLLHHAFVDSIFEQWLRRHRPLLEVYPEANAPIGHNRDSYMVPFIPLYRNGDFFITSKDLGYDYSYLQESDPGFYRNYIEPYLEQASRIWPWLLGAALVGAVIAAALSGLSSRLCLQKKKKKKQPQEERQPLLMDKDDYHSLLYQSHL
Outline: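 Enzyme source: B16 cells stimulated 48 h with 10 nM α-MSH, sonicated on ice and centrifuged. Supernatant dialysed against 50 mM sodium phosphate, pH 6.8. Compound preincubated with the cell-free enzyme, then 5 mM L-tyrosine added as substrate. Initial rate of dopachrome formation followed at 475 nm. One unit converts 1 nmol L-tyrosine per min.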

[2] = test system: Radical scavenging activity; experiment: Antioxidant activity assessed as DPPH free radical scavenging activity at 100 uM after 30 mins; type: functional
Outline: (§1)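 Compounds in ethanol mixed 1:1 by volume with 200 µM DPPH stock (stock concentration). Shaken 30 min at room temperature, absorbance read at 517 nm. Percent scavenging taken against DPPH without compound, blank-corrected. Screening done at 100 µM final. […] Triplicate runs, vitamin C as positive control.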

B16 [3] = experiment: Inhibition of alpha-MSH-induced melanin synthesis in mouse B16 cells grown in a 5% CO2-95% air atmosphere at 10 uM after 3 days; type: functional; conditions: B16, 72 h
Outline: (§2)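 Mouse B16 melanoma cells seeded at 2.5×10^3 per well in DMEM with 10% FBS and grown 1 day at 37 °C. α-MSH was added together with compound at various concentrations, then cells were incubated 3 days at 37 °C. Absorbance at 405 nm was read against a synthetic melanin standard curve (melanin dissolved in 0.85 N KOH). IC50 is the mean of triplicate determinations.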

[4] = test system: Radical scavenging activity; experiment: Antioxidant activity assessed as DPPH free radical scavenging activity after 30 mins; type: functional; outline: as §1
B16 [5] = experiment: Inhibition of alpha-MSH-induced melanin synthesis in mouse B16 cells grown in a 5% CO2-95% air atmosphere after 3 days; type: functional, cell-based; conditions: B16, 72 h; outline: as §2
Tyrosinase = molecular target: T2, Tyrosinase (Mus musculus, UniProt P11344); experiment: Inhibition of tyrosinase activity in alpha-MSH-stimulated mouse B16 cells using L-tyrosine as substrate; type: cell-based
T2 sequence (P11344 whole entry): T1 sequence (whole entry)
Outline: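 Enzyme source: B16 cells stimulated 48 h with 10 nM α-MSH, sonicated on ice and centrifuged. Supernatant dialysed against 50 mM sodium phosphate, pH 6.8. Compound preincubated with the cell-free enzyme, then 5 mM L-tyrosine added as substrate. One unit converts 1 nmol L-tyrosine per min.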

| inhibition [1] [%] | EC50 [4] [µM] | IC50 (B16 [5]) [µM] | IC50 (Tyrosinase) [µM] | Structure (SMILES) | inhibition [2] [%] | inhibition at 10 µM (B16 [3]) [%] |
| --- | --- | --- | --- | --- | --- | --- |
| 5.5 |  |  |  | Oc1cc(OCc2ccc(F)cc2)cc(OCc2ccc(F)cc2)c1 | 21.2 | 12 |
| 1.5 |  |  |  | Oc1cc(OCc2cccc(Cl)c2)cc(OCc2cccc(Cl)c2)c1 | 22.1 | 21 |
| 0 |  |  |  | Oc1cc(OCc2ccc(Cl)c(Cl)c2)cc(OCc2ccc(Cl)c(Cl)c2)c1 | 17 | 4 |
| 1 | 76.8 | 1.83 |  | Oc1ccc(OCc2cccc(Cl)c2)cc1 | 54.7 | 78 |
| 66 |  |  | 66.4 | Oc1cc(O)cc(OCc2ccc(Cl)c(Cl)c2)c1 | 37.3 | 15 |
| 70.5 | 119 |  | 54.7 | Oc1cc(O)cc(OCc2cccc(Cl)c2)c1 | 49 | 18 |
| 3.5 |  |  |  | Oc1cc(OCc2ccccc2Cl)cc(OCc2ccccc2Cl)c1 | 15.6 | 33 |

More lines, now with the values behind:

| Structure (SMILES) | inhibition [1] [%] | EC50 [4] [µM] | IC50 (B16 [5]) [µM] | IC50 (Tyrosinase) [µM] | inhibition [2] [%] | inhibition at 10 µM (B16 [3]) [%] |
| --- | --- | --- | --- | --- | --- | --- |
| COc1cc(COc2cc(O)cc(O)c2)cc(OC)c1 | 27.5 | 129 |  |  | 46.8 | 19 |
| Oc1ccc(OCc2ccccc2Cl)cc1 | 0 | 113 |  |  | 46.5 | 55 |
| OC[C@H]1O[C@@H](Oc2ccc(O)cc2)[C@H](O)[C@@H](O)[C@@H]1O [ARBUTIN] |  |  | 99 |  |  |  |
| COc1cc(COc2cc(O)cc(OCc3cc(OC)cc(OC)c3)c2)cc(OC)c1 | 0 |  |  |  | 27.4 | 6 |
| Oc1cc(O)cc(OCc2ccc(F)cc2)c1 | 55.5 | 140 |  | 90 | 46.6 | 14 |
| COc1cc(COc2ccc(O)cc2)cc(OC)c1 | 0 | 76.3 | 1.93 |  | 54.1 | > 100 |
| CC(=O)Oc1cc(O)cc(OCc2ccc(Cl)c(Cl)c2)c1 |  |  |  |  | 8 |  |
| Oc1cc(O)cc(OCc2ccccc2Cl)c1 | 45.5 | 165 |  |  | 42.8 | 11 |
| Oc1ccc(OCc2ccc(F)cc2)cc1 | 1.5 | 102 |  |  | 48.2 | 42 |
| Oc1ccc(OCc2ccc(Cl)c(Cl)c2)cc1 | 9.5 |  | 1.87 |  | 33.2 | 87 |
| O=C1O[C@H]([C@@H](O)CO)C(O)=C1O [ASCORBIC ACID] |  | 26.2 |  |  | 93.9 |  |
| COc1cc(COc2cc(O)cc(OC(C)=O)c2)cc(OC)c1 |  |  |  |  | 1.7 |  |
